In brackets after ≈: the same amount, converted by molar mass.
Tests used:
[1] = Metabolic stability in mouse plasma assessed as compound remaining at 1 uM after 30 mins by LC-MS/MS analysis; type: ADME, cell-free; conditions: read-out: Stability
Outline: (§1)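 A 30 mM DMSO stock was diluted to 100 µM in acetonitrile, then spiked into thawed mouse plasma (1 µM final) and incubated at 37 °C. Aliquots were precipitated in acetonitrile containing buspirone, shaken 5 min and centrifuged at 4000g for 10 min. Supernatant was analysed by LC-MS/MS. Percent remaining = concentration at each time / t0 concentration × 100; mean of at least three experiments.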

[2] = Metabolic stability in mouse plasma assessed as compound remaining at 1 uM after 60 mins by LC-MS/MS analysis; type: ADME, cell-free; conditions: read-out: Stability; outline: as §1
[3] = (§2) Metabolic stability in mouse plasma assessed as compound remaining at 1 uM after 24 hrs by LC-MS/MS analysis; type: ADME, cell-free; conditions: read-out: Stability; outline: as §1
[4] = molecular target: T1, Peroxisome proliferator-activated receptor alpha (Homo sapiens, UniProt Q07869); experiment: Antagonist activity at human PPAR-alpha assessed as inhibition of GW7647-induced effect after overnight incubation by cell-based luciferase reporter gene assay
T1 sequence (Q07869 whole entry): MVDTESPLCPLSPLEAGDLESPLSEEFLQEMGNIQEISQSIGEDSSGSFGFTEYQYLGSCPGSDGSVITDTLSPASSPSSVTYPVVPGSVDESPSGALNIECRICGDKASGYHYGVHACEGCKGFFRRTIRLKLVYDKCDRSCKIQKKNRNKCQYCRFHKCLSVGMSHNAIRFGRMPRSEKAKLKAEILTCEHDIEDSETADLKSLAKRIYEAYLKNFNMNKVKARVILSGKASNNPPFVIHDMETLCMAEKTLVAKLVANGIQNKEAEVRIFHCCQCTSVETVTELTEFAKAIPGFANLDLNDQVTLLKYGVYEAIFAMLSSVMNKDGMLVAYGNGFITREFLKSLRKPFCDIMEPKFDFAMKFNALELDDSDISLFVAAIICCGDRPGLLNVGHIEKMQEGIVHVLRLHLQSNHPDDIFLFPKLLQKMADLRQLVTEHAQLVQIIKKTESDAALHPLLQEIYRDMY

[5] = Solubility of the compound in aqueous buffer at pH 7.4 after 24 hrs by LC-MS/MS analysis; type: physicochemical
Outline: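 Compound from a 10 mM DMSO stock was added to pH 7.4 buffer, vortexed 2 min, then shaken on an orbital shaker for 24 h at room temperature. Samples were then vacuum-filtered through a polycarbonate membrane before measurement.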

Plasma [6] = experiment: as §2; type: ADME, cell-free; conditions: 24 h, 1 µM; outline: as §1
[7] = molecular target: T2, Peroxisome proliferator-activated receptor delta (Homo sapiens, UniProt Q03181); experiment: Inhibition of human PPAR-delta
T2 sequence (Q03181 whole entry): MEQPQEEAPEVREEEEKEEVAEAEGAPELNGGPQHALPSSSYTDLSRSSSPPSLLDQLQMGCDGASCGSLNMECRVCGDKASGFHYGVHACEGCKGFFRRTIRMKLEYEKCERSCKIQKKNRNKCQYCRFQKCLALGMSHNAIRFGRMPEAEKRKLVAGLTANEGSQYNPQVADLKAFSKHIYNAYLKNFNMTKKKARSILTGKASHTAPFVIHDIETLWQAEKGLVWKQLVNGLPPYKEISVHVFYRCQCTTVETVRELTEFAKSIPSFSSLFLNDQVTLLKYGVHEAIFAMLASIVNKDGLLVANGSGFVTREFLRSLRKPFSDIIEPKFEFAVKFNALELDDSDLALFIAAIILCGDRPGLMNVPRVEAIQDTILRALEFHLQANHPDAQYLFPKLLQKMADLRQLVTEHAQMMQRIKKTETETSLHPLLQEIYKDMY

[8] = molecular target: T3, Peroxisome proliferator-activated receptor gamma (Homo sapiens, UniProt P37231); experiment: Inhibition of human PPAR-gamma
T3 sequence (P37231 whole entry): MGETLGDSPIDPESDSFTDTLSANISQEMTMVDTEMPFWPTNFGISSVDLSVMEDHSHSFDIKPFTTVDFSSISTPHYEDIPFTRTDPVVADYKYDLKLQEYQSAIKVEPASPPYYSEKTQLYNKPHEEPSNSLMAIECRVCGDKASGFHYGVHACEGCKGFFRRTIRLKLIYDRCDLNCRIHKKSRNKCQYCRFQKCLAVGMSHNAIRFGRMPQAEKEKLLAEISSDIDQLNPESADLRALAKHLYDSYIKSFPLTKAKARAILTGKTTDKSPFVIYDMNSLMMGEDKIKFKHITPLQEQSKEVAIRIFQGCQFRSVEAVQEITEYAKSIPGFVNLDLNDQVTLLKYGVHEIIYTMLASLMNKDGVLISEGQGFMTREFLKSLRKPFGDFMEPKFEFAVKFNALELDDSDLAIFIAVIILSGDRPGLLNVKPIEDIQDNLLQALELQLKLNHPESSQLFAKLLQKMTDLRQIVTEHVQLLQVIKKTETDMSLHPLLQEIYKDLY

Glucocorticoid receptor = molecular target: T4, Glucocorticoid receptor (Homo sapiens, UniProt P04150); experiment: Inhibition of human glucocorticoid receptor
T4 sequence (P04150 whole entry): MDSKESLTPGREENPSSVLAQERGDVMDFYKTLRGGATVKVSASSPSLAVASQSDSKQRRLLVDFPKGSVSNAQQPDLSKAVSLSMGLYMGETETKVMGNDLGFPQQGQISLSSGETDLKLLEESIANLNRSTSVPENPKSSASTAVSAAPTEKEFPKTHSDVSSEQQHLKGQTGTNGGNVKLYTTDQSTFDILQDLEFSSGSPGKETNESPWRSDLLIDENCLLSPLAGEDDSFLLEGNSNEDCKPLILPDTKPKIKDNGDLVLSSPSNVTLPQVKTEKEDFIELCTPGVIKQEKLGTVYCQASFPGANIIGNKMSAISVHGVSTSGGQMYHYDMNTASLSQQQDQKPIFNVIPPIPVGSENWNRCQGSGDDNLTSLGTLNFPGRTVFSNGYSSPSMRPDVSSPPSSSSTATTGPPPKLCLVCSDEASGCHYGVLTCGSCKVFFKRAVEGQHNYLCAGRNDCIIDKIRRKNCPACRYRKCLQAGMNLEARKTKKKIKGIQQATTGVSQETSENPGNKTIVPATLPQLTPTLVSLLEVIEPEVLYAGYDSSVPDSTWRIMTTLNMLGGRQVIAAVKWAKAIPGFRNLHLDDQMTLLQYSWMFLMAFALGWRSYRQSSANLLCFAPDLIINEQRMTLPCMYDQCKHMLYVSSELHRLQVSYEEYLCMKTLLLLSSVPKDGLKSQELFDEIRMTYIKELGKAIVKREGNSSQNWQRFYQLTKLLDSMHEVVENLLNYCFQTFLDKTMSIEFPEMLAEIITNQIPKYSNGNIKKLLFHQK

[9] = molecular target: T5, Thyroid hormone receptor beta (Homo sapiens, UniProt P10828); experiment: Inhibition of human thyroid hormone receptor-beta
T5 sequence (P10828 whole entry): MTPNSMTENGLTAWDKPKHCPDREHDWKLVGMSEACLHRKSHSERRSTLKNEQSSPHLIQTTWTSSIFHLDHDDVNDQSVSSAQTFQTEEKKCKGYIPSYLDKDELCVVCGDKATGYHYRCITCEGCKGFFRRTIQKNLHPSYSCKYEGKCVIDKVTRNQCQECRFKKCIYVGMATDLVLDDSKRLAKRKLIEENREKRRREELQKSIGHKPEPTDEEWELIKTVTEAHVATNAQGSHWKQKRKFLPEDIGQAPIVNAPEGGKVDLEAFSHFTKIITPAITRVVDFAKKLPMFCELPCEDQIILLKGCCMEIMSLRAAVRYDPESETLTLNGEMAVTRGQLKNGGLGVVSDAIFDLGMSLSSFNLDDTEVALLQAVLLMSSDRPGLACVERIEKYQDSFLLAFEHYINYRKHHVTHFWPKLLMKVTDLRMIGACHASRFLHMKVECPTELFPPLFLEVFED

[10] = Cmax in CD-1 mouse at 30 mg/kg, ip after 1 hr; type: ADME, organism-based; design: dose 30 mg/kg, route intraperitoneal; conditions: in vivo
Outline: (§3)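 Mouse pharmacokinetics in CD1 mice given a single intraperitoneal dose of 30 mpk, formulated in saline or in 98% saline/2% tween.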

[11] = AUC in CD-1 mouse at 30 mg/kg, ip; type: ADME, organism-based; design: dose 30 mg/kg, route intraperitoneal; conditions: plasma; outline: as §3
Estrogen receptor beta = Estrogen receptor beta (Homo sapiens, UniProt Q92731); experiment: Inhibition of human estrogen receptor beta
Plasma [12] = experiment: Drug level in mouse plasma treated with 1 uM 5 after 24 hrs by LC-MS/MS analysis; type: ADME, cell-free
[13] = molecular target: T1, Peroxisome proliferator-activated receptor alpha; experiment: Agonist activity at human PPAR-alpha

Sequence of Estrogen receptor beta (Q92731 whole entry): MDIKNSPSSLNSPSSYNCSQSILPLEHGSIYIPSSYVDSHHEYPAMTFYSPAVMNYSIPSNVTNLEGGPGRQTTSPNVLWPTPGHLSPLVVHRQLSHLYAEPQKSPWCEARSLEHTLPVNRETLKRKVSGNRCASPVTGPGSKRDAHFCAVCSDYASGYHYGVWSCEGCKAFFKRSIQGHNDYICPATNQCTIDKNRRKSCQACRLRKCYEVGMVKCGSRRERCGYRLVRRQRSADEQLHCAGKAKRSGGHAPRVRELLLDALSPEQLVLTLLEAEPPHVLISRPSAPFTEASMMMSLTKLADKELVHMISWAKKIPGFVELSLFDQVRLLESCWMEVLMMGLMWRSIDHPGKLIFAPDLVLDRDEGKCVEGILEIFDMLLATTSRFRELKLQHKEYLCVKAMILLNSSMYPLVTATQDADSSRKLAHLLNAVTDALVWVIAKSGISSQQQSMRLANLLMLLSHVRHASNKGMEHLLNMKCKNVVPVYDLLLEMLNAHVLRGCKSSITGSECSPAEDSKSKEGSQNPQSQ

Structure (SMILES)	remaining at 0.5 h, 1 µM [1]	remaining at 1 h, 1 µM [2]	IC50 [4]	solubility at 24 h [5]	other results
CCn1c(CCCc2ccc(-c3ccc(NS(C)(=O)=O)cn3)cc2)nn(Cc2ccc(C(C)(C)C)cc2)c1=O	–	–	113 nM	0.423 µM (≈ 0.232 µg/mL)	remaining at 24 h, 1 µM [3]: 105%
CCn1c(CCCc2ccc(-c3ccc(NS(=O)(=O)c4ccccc4)cc3)cc2)nn(Cc2ccc(C(C)(C)C)cc2)c1=O	–	–	21 nM	0.018 µM (≈ 0.011 µg/mL)	Stability (Plasma [6]): 124.7%
CCn1c(CCCc2ccc(-c3cccc(NS(=O)(=O)c4ccccc4)c3)cc2)nn(Cc2ccc(C(C)(C)C)cc2)c1=O	–	–	386 nM	0.037 µM (≈ 0.0225 µg/mL)	Stability (Plasma [6]): 136%
CCn1c(CCCc2ccc(-c3ccc(NS(=O)(=O)Cc4ccccc4)cc3)cc2)nn(Cc2ccc(C(C)(C)C)cc2)c1=O	–	–	311 nM	0.012 µM (≈ 0.00747 µg/mL)	Stability (Plasma [6]): 133.9%
CCn1c(CCCc2ccc(-c3ccc(NS(=O)(=O)c4ccc(-c5ccc(OC)cc5)cc4)cc3)cc2)nn(Cc2ccc(C(C)(C)C)cc2)c1=O	–	–	4800 nM	0.082 µM (≈ 0.0586 µg/mL)	IC50 [7]: > 100000 nM; IC50 [8]: > 100000 nM; IC50 (Glucocorticoid receptor): 32000 nM; IC50 [9]: > 69000 nM; Cmax [10]: 7.2 µM; remaining at 24 h, 1 µM [3]: 119%; AUC [11]: 23000 ng·h/mL; IC50 (Estrogen receptor beta): 34800 nM
CCn1c(CCCc2ccc(OC(C)(C)C(=O)NS(=O)(=O)C3CCCCC3)cc2)nn(Cc2ccc(C(C)(C)C)cc2)c1=O	60.5%	43.6%	3 nM	–	–
CCn1c(CCCc2ccc(OC(C)(C)C(=O)O)cc2)nn(Cc2ccc(C(C)(C)C)cc2)c1=O	–	–	–	–	Drug metabolism (Plasma [12]): metabolite_detected
CCn1c(CCCc2ccc(-c3ncc(NS(=O)(=O)c4ccccc4)cn3)cc2)nn(Cc2ccc(C(C)(C)C)cc2)c1=O	–	–	114 nM	0.091 µM (≈ 0.0556 µg/mL)	remaining at 24 h, 1 µM [3]: 119%
CCn1c(CCCc2ccc(-c3cnc(NS(=O)(=O)c4ccccc4)cn3)cc2)nn(Cc2ccc(C(C)(C)C)cc2)c1=O	–	–	218 nM	4.9 µM (≈ 2.99 µg/mL)	Stability (Plasma [6]): 131.2%
C/C(=C/C(=O)c1ccccc1)N[C@@H](Cc1ccc(OCCc2nc(-c3ccccc3)oc2C)cc1)C(=O)O	–	–	–	–	EC50 [13]: 240 nM
CCn1c(CCCc2ccc(-c3ccc(NS(=O)(=O)c4ccccc4)nc3)cc2)nn(Cc2ccc(C(C)(C)C)cc2)c1=O	–	–	122 nM	0.014 µM (≈ 0.00854 µg/mL)	Stability (Plasma [6]): 128.7%

More lines, main results first:

remaining at 0.5 h, 1 µM [1]	remaining at 1 h, 1 µM [2]	IC50 [4]	solubility at 24 h [5]	Structure (SMILES)	other results
89.5%	81.9%	13 nM	–	CCn1c(CCCc2ccc(OC(C)(C)C(=O)NS(=O)(=O)c3ccc(C(C)C)cc3)cc2)nn(Cc2ccc(C(C)(C)C)cc2)c1=O	remaining at 24 h, 1 µM [3]: 2.7%
21%	7%	4.6 nM	–	CCn1c(CCCc2ccc(OC(C)(C)C(=O)NS(=O)(=O)C3CCCC3)cc2)nn(Cc2ccc(C(C)(C)C)cc2)c1=O	–
73.1%	63.7%	2.8 nM	–	CCn1c(CCCc2ccc(OC(C)(C)C(=O)NS(=O)(=O)c3ccc(C)cc3)cc2)nn(Cc2ccc(C(C)(C)C)cc2)c1=O	–
80%	62.3%	60 nM	–	CCn1c(CCCc2ccc(CC(C)(C)C(=O)NS(=O)(=O)c3ccccc3)cc2)nn(Cc2ccc(C(C)(C)C)cc2)c1=O	–
82.4%	75.2%	80 nM	–	CCn1c(CCCc2ccc(OC(C)(C)C(=O)NS(=O)(=O)c3cccnc3)cc2)nn(Cc2ccc(C(C)(C)C)cc2)c1=O	remaining at 24 h, 1 µM [3]: 0.2%
6.7%	0.7%	–	–	CCn1c(CCCc2ccc(OC(C)(C)C(=O)NS(=O)(=O)c3ccccc3)cc2)nn(Cc2ccc(C(C)(C)C)cc2)c1=O	–
75.4%	66.6%	78 nM	–	CCn1c(CCCc2ccc(OC(C)(C)C(=O)NS(=O)(=O)c3ccoc3)cc2)nn(Cc2ccc(C(C)(C)C)cc2)c1=O	–
86.9%	86.5%	42 nM	–	CCn1c(CCCc2ccc(OC(C)(C)C(=O)NS(=O)(=O)C3=CCOC=C3)cc2)nn(Cc2ccc(C(C)(C)C)cc2)c1=O	–
103%	105%	34 nM	–	CCn1c(CCCc2ccc(OC(C)(C)C(=O)NS(=O)(=O)c3ccc(C(F)(F)F)cc3)cc2)nn(Cc2ccc(C(C)(C)C)cc2)c1=O	remaining at 24 h, 1 µM [3]: 53.7%
1.7%	0.1%	6.6 nM	–	CCn1c(CCCc2ccc(OC(C)(C)C(=O)NS(=O)(=O)C3CC3)cc2)nn(Cc2ccc(C(C)(C)C)cc2)c1=O	–
